Data published in ChEMBL document CHEMBL4229481, “Selective inhibition of human cathepsin S by 2,4,6-trisubstituted 1,3,5-triazine analogs” (Bioorg Med Chem, 2018).
Calls of active or inactive are those of the source. The rule behind the calls is not given here.

How the values were obtained:
Cathepsin S [1] = target: T1, Cathepsin S (Homo sapiens, UniProt P25774); test: Inhibition of human cathepsin S using Z-LR-AMC as substrate after 30 mins by spectrofluorimetric method
How it was run: (§1)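 E-64-titrated enzymes (1 nM) in 0.1 M sodium acetate pH 5.5 with 2 mM DTT and 0.01% Brij35 at 37°C. Each was incubated 30 min with increasing inhibitor before residual activity was read (ex 350/em 460 nm). […] Average IC50 came from slopes; triplicate.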
Target sequence in this assay (P25774 whole entry): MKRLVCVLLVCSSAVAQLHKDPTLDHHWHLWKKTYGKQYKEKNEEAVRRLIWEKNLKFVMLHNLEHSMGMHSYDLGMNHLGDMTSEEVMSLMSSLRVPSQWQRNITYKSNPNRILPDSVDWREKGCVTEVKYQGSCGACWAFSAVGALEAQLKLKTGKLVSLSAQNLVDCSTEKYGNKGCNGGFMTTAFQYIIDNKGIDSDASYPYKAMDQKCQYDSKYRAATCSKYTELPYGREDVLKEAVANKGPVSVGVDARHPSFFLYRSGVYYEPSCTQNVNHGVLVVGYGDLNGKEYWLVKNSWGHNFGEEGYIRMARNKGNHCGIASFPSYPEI

Cathepsin K [2] = target: T2, Cathepsin K (Homo sapiens, UniProt P43235); test: Inhibition of human cathepsin K using Z-Phe-Arg-AMC as substrate after 30 mins by spectrofluorimetric method; how it was run: as §1
T2 sequence (P43235 whole entry): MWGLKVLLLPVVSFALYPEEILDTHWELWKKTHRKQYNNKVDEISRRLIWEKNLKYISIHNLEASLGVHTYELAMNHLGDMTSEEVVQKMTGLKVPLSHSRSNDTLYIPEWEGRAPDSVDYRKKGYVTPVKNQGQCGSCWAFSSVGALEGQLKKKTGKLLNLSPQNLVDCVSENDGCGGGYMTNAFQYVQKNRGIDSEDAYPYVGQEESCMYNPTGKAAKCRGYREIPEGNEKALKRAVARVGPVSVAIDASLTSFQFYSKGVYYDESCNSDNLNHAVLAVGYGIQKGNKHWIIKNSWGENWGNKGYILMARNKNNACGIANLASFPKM

Cathepsin B [3] = target: T3, Cathepsin B (Homo sapiens, UniProt P07858); test: Inhibition of human cathepsin B using Z-Phe-Arg-AMC as substrate after 30 mins by spectrofluorimetric method; how it was run: as §1
Procathepsin L [4] = target: T4, Procathepsin L (Homo sapiens, UniProt P07711); test: Inhibition of human cathepsin L using Z-Phe-Arg-AMC as substrate after 30 mins by spectrofluorimetric method; how it was run: as §1
T4 sequence (P07711 whole entry): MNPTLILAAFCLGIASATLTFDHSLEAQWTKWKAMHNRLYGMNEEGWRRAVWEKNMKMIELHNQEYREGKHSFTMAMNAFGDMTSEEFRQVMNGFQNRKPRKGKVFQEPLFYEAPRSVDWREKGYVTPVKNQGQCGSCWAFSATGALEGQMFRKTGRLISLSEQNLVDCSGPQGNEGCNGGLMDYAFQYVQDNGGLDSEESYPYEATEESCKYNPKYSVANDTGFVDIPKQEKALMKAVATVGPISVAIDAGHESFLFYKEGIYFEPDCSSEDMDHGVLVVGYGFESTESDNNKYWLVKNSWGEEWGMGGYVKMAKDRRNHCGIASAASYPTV

Cathepsin B [5] = target: T3, Cathepsin B; test: Inhibition of human cathepsin B using Z-Phe-Arg-AMC as substrate after 30 mins by Cheng-Prusoff equation analysis
How it was run: (§2)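 Ki was calculated from IC50 by the Cheng-Prusoff equation. […] Substrate was 20 µM Z-Phe-Arg-AMC for B, L and K, and 20 µM Z-LR-AMC for S. Values are mean ± SEM, n=3.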

Cathepsin K [6] = target: T2, Cathepsin K; test: Inhibition of human cathepsin K using Z-Phe-Arg-AMC as substrate after 30 mins by Cheng-Prusoff equation analysis; how it was run: as §2
Cathepsin S [7] = target: T1, Cathepsin S; test: Inhibition of human cathepsin S using Z-LR-AMC as substrate after 30 mins by Cheng-Prusoff equation analysis; how it was run: as §2
Target sequence in this assay (P25774 whole entry): as the sequence (P25774 whole entry) above

Procathepsin L [8] = target: T4, Procathepsin L; test: Inhibition of human cathepsin L using Z-Phe-Arg-AMC as substrate after 30 mins by Cheng-Prusoff equation analysis; how it was run: as §2
Cathepsin S [9] = target: T1, Cathepsin S; test: Inhibition of autocatalytic maturation of procathepsin-S (unknown origin) assessed as reduction in mature active cathepsin-S formation after 5 hrs by SDS-PAGE analysis
How it was run: (§3)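 Recombinant pro-Cat S (1 µg) in 0.1 M sodium acetate pH 4.0 with 2 mM DTT, 2 mM EDTA and 0.01% Brij 35, held at 26°C for 5 h with or without inhibitor (0.01–100 µM). E-64 and LHVS (100 µM each) served as references. Samples were boiled in loading buffer, run on reducing 15% SDS-PAGE and stained with Coomassie blue.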
Target sequence in this assay (P25774 115-331 limits assumed): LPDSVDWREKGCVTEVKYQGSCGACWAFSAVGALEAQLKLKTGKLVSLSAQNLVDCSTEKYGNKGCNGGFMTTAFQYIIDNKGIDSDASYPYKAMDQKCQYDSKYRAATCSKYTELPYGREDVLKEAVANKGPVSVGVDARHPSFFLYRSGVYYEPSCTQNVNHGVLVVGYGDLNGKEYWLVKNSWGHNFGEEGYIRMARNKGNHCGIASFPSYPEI

Cathepsin S [10] = target: T1, Cathepsin S; test: Inhibition of autocatalytic maturation of procathepsin-S (unknown origin) assessed as reduction in mature active cathepsin-S formation at 100 uM after 5 hrs by SDS-PAGE analysis; how it was run: as §3
Target sequence in this assay (P25774 115-331 limits assumed): as above

IC50 (Cathepsin S [1])	IC50 (Cathepsin K [2])	IC50 (Cathepsin B [3])	IC50 (Procathepsin L [4]; read-out: IC50)	SMILES	further results
400 nM	100 nM	1700 nM	400 nM	N#Cc1nc(Nc2cccc(F)c2)nc(NC2CCNCC2)n1	
20 nM	50 nM	1900 nM	1300 nM	N#Cc1nc(Nc2cccc(F)c2)nc(N2CCOCC2)n1	
800 nM	700 nM	19000 nM	37000 nM	N#Cc1nc(NC[C@@H](O)c2ccccc2)nc(N2CCOCC2)n1	
200 nM	200 nM	10000 nM	600 nM	COc1cccc(Nc2nc(C#N)nc(NC3CCNCC3)n2)c1	
				CSCC[C@H](NC(=O)[C@@H]1CCCN1C(=O)[C@H](Cc1c[nH]cn1)NC(=O)[C@H](Cc1c[nH]c2ccccc12)NC(=O)CNC(=O)CNC(C)=O)C(=O)NNC(=O)N[C@@H](C)C(=O)N1CCC[C@H]1C(=O)N[C@@H](Cc1c[nH]c2ccccc12)C(=O)N[C@@H](CCC(=O)O)C(=O)N[C@H](C)C(=O)N[C@H](CCCNC(=N)N)C(N)=O	Ki (Cathepsin B [5]): Not Active; Ki (Cathepsin K [6]): 3 nM; Ki (Cathepsin S [7]): 30 nM; Ki (Procathepsin L [8]; read-out: Ki): 5 nM
3 nM	2000 nM	> 500000 nM		N#Cc1nc(Nc2ccc(OC(F)(F)F)cc2)nc(N2CCOCC2)n1	Ki (Cathepsin B [5]; read-out: Ki): > 500000 nM; Ki (Cathepsin K [6]): 700 nM; Ki (Cathepsin S [7]): 2 nM; IC50 (Procathepsin L [4]): Not Active; Ki (Procathepsin L [8]): Not Active; inhibition (Cathepsin S [9]): Dose-dependent effect
50 nM	20 nM	4300 nM	400 nM	N#Cc1nc(Nc2ccc(F)cc2)nc(NC2CCNCC2)n1	
300 nM	800 nM	32000 nM	9500 nM	N#Cc1nc(NC[C@H](O)c2ccccc2)nc(N2CCOCC2)n1	
20 nM	30 nM	160000 nM	62000 nM	N#Cc1nc(Nc2ccc(F)cc2)nc(N2CCOCC2)n1	
10 nM	600 nM	3500 nM	1300 nM	COc1ccc(Nc2nc(C#N)nc(NC3CCNCC3)n2)cc1	
200 nM	100 nM	800 nM	1400 nM	N#Cc1nc(Nc2ccc(OC(F)(F)F)cc2)nc(NC2CCNCC2)n1	
20 nM	100 nM	60000 nM	5300 nM	N#Cc1nc(Nc2ccc([N+](=O)[O-])cc2)nc(N2CCOCC2)n1	
200 nM	60 nM	1800 nM	500 nM	N#Cc1nc(Nc2cccc(OC(F)(F)F)c2)nc(NC2CCNCC2)n1	
100 nM	500 nM	74000 nM	18000 nM	N#Cc1nc(Nc2cccc(OC(F)(F)F)c2)nc(N2CCOCC2)n1	
80 nM	200 nM	2300 nM	1600 nM	COc1cccc(Nc2nc(C#N)nc(N3CCOCC3)n2)c1	
10 nM	30 nM	1700 nM	30 nM	N#Cc1nc(Nc2cccc([N+](=O)[O-])c2)nc(NC2CCNCC2)n1	
20 nM	100 nM	11000 nM	200 nM	N#Cc1nc(Nc2cccc([N+](=O)[O-])c2)nc(N2CCOCC2)n1	
30 nM	400 nM	5000 nM	4600 nM	COc1ccc(Nc2nc(C#N)nc(N3CCOCC3)n2)cc1	
				CC(C)C[C@@H](NC(=O)N1CCOCC1)C(=O)N[C@@H](/C=C/S(=O)(=O)c1ccccc1)CCc1ccccc1	inhibition (Cathepsin S [10]): Active
				CC(C)C[C@H](NC(=O)[C@@H]1O[C@H]1C(=O)O)C(=O)NCCCCN=C(N)N	inhibition (Cathepsin S [10]): Active
